As usually defined, the MIC50 is the lowest concentration that inhibits either 50% of growth or 50% of the strains tested, depending on the study. One may read the MIC80 as an inhibitory concentration at the 80% level, which refers to growth in some studies and to a panel of isolates in others. A word on the MIC: it is the lowest concentration found to suppress growth.

Holding throughout (assay type): functional
One test has as its system Enterobacter cloacae. The test can be described thus: Potentiation of minocycline-induced antibacterial activity against Enterobacter cloacae 117029 assessed as fold reduction in minocycline MIC at 7.5 uM incubated for 18 hrs by broth dilution method. In a few lines:
(§1)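 Antibiotic MIC determined by CLSI broth microdilution (MHB, 5 × 10^5 CFU/mL, 18 h, 37 °C), once alone and once with a fixed concentration of the adjuvant. Potentiation is the ratio of the antibiotic MIC alone to its MIC in the presence of the adjuvant.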

Test [1] deals with Pseudomonas aeruginosa. The test can be described thus: Potentiation of minocycline-induced antimicrobial activity against MDR/XDR Pseudomonas aeruginosa isolate 101243 devoid of GyrA Thr83Ile mutant assessed as minocycline MIC50 incubated for 18 hrs by broth microdilution method (reference value: 16 microg/ml). As to conditions: isolate 101243, 18 h.
Test [2] concerns Acinetobacter baumannii. Kind of test: Potentiation of rifampicin-induced antibacterial activity against multidrug-resistant Acinetobacter baumannii AB027 assessed as fold reduction in rifampicin MIC at 7.5 uM incubated for 18 hrs by broth dilution method. In a few lines: (§2)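 CLSI broth microdilution. Overnight cultures were set to 0.5 McFarland in saline, diluted 1:50 in Mueller-Hinton broth to a final 5 × 10^5 CFU/mL, and incubated 18 h at 37 °C against 2-fold antibiotic dilutions. A fixed adjuvant level was present throughout. MIC = lowest concentration with no visible turbidity, confirmed at 590 nm. Potentiation = fold drop in antibiotic MIC versus antibiotic alone.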
For orientation: Broth dilution looks for growth in wells or tubes with falling amounts of substance.

Test [3] relates to Pseudomonas aeruginosa. Kind of test: Potentiation of rifampicin-induced antimicrobial activity against MDR/XDR Pseudomonas aeruginosa isolate 91433 devoid of GyrA Thr83Ile mutant assessed as rifampicin MIC50 incubated for 18 hrs by broth microdilution method (reference value: 8 microg/ml). As to conditions: isolate 91433, 18 h.
The test system of test [4] is Pseudomonas aeruginosa. The test can be described thus: Potentiation of moxifloxacin-induced antibacterial activity against MDR/XDR Pseudomonas aeruginosa isolate 91433 devoid of GyrA T83I mutant assessed as fold reduction in moxifloxacin MIC at 7.5 uM incubated for 18 hrs by broth microdilution method. In a few lines:
as §2

For test [5], the system named is Pseudomonas aeruginosa. Kind of test: Potentiation of ciprofloxacin-induced antibacterial activity against MDR/XDR Pseudomonas aeruginosa isolate 91433 devoid of GyrA T83I mutant assessed as fold reduction in ciprofloxacin MIC at 7.5 uM incubated for 18 hrs by broth microdilution method.
The test system of test [6] is Pseudomonas aeruginosa. Kind of test: Potentiation of rifampicin-induced antimicrobial activity against MDR/XDR Pseudomonas aeruginosa isolate 101243 devoid of GyrA Thr83Ile mutant assessed as rifampicin MIC80 incubated for 18 hrs by broth microdilution method (reference value: 16 microg/ml). As to conditions: isolate 101243, 18 h.
Test [7] deals with Acinetobacter baumannii. The test can be described thus: Synergistic antibacterial activity against multidrug-resistant Acinetobacter baumannii 110193 assessed as fractional inhibitory concentration index in presence of rifampicin incubated for 18 hrs by broth dilution method.
For test [8], the system named is Pseudomonas aeruginosa. The test can be described thus: Synergistic antibacterial activity against MDR/XDR Pseudomonas aeruginosa isolate PA264-104354 harboring GyrA T83I mutant assessed as fractional inhibitory concentration index in presence of ciprofloxacin incubated for 18 hrs by broth microdilution method. In a few lines: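 Checkerboard synergy assay. Antibiotic and adjuvant in twofold dilutions in Mueller-Hinton broth. Inoculum 5 × 10^5 CFU/mL from a 0.5 McFarland suspension, 18 h at 37 °C, MIC read by turbidity and confirmed at 590 nm. FIC = MIC in combination / MIC alone for each agent, FICI = sum. Interpreted as ≤0.5 synergy, 0.5–4 no interaction, >4 antagonism.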

In test [9] the test system is Pseudomonas aeruginosa. Kind of test: Potentiation of ciprofloxacin-induced antibacterial activity against MDR/XDR Pseudomonas aeruginosa isolate 101243 devoid of GyrA T83I mutant assessed as fold reduction in ciprofloxacin MIC at 9 uM incubated for 18 hrs by broth microdilution method.
In test [10] the test system is Pseudomonas aeruginosa. Kind of test: Potentiation of rifampicin-induced bactericidal activity in MDR/XDR Pseudomonas aeruginosa isolate PA259-96918 harboring GyrA T83I mutant assessed as complete eradication of bacteria at 4 ug/ml incubated for 4 hrs in presence of 1 to 4 ug/ml rifampicin by time kill curve assay. In a few lines: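 Time-kill assay against XDR P. aeruginosa PA259. Overnight culture adjusted to 0.5 McFarland in saline, diluted 1:50 in LB. Incubated at 37 °C for 24 h with rifampicin and adjuvant, alone or combined at various concentrations. Aliquots taken at intervals, serially diluted in PBS and plated on LB agar. Colonies counted after 20 h at 37 °C. Untreated cells as control.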

The subject of test [11] is Pseudomonas aeruginosa. The test can be described thus: Antimicrobial activity against XDR Pseudomonas aeruginosa isolate PA264 infected in Galleria mellonella larvae assessed as survival rate at 50 mg/kg co-administered with 50 mg/kg rifampicin at 2 hrs post-inoculation measured after 18 hrs relative to control. In a few lines:
(§3)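 G. mellonella larvae were injected with ~5 CFU of P. aeruginosa PA264 (10 µL of 5 × 10^2 CFU/mL in PBS) and held 2 h at 37 °C. A single 10 µL injection followed: monotherapy or rifampicin + compound (25+25, 50+50 or 75+75 mg/kg), with PBS as control. Larvae kept at 37 °C were scored every 6 h to 24 h; dead = no response to touch. n = 30 (two runs of 15); Kaplan-Meier.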

Another test has as its system Klebsiella pneumoniae. Kind of test: Potentiation of minocycline-induced antibacterial activity against Klebsiella pneumoniae 116381 assessed as fold reduction in minocycline MIC at 4.1 uM incubated for 18 hrs by broth dilution method. In a few lines:
as §1

For test [12], the system named is Pseudomonas aeruginosa. The test can be described thus: Antimicrobial activity against XDR Pseudomonas aeruginosa isolate PA264 infected in Galleria mellonella larvae assessed as survival rate at 75 mg/kg co-administered with 75 mg/kg rifampicin at 2 hrs post-inoculation measured after 24 hrs relative to control. An outline of the steps:
as §3

In test [13] the test system is Escherichia coli. The test can be described thus: Synergistic antibacterial activity against Escherichia coli ATCC 25922 assessed as fractional inhibitory concentration index in presence of rifampicin incubated for 18 hrs by broth dilution method. In a few lines:
(§4)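 Checkerboard titration of the adjuvant against the antibiotic, run under the CLSI microdilution conditions (MHB, 5 × 10^5 CFU/mL, 18 h, 37 °C). Each agent's FIC is its MIC in combination divided by its MIC alone; FICI is the sum of the two FICs. FICI ≤0.5 was read as synergy, >0.5–4.0 as no interaction, and >4.0 as antagonism.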

Test [14] deals with Escherichia coli. Kind of test: Potentiation of rifampicin-induced antibacterial activity against Escherichia coli 94474 assessed as fold reduction in rifampicin MIC at 4.1 uM incubated for 18 hrs by broth dilution method. In a few lines: as §2
The test system of test [15] is Acinetobacter baumannii. Kind of test: Antimicrobial activity against multidrug-resistant Acinetobacter baumannii AB92247 incubated for 18 hrs by broth dilution method. As to conditions: AB92247, 18 h. In a few lines: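 Broth microdilution per CLSI: overnight cultures set to 0.5 McFarland in saline, diluted 1:50 in Mueller-Hinton broth to a final 5 × 10^5 CFU/mL, added to 2-fold serial dilutions, incubated 18 h at 37 °C; MIC is the lowest concentration without visible turbidity, confirmed at 590 nm.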

Test [16] relates to Acinetobacter baumannii. The test can be described thus: Synergistic antibacterial activity against multidrug-resistant Acinetobacter baumannii AB110193 assessed as fractional inhibitory concentration index in presence of minocycline incubated for 18 hrs by broth dilution method.
Test [17] relates to Escherichia coli. Kind of test: Synergistic antibacterial activity against Escherichia coli 94474 assessed as fractional inhibitory concentration index in presence of minocycline incubated for 18 hrs by broth dilution method. An outline of the steps:
as §4

`COc1c(N2C[C@@H]3CCCN(CCCCCCCCCCCCO[C@@H]4[C@@H](O)[C@H](N)C[C@H](N)[C@H]4O[C@H]4O[C@H](CN)[C@@H](O)C[C@H]4N)[C@@H]3C2)c(F)cc2c(=O)c(C(=O)O)cn(C3CC3)c12.Cl.Cl.Cl.Cl.Cl`: the “fold change (FC)” value is on record as 16 in the test on Enterobacter cloacae, 32 in the test with Acinetobacter baumannii [2], 16 in the test with Pseudomonas aeruginosa [4] and 16 in the test with Pseudomonas aeruginosa [5]. Also, the MIC50 in the test on Pseudomonas aeruginosa [1] was 0.5 µg/mL; in the test with Pseudomonas aeruginosa [3] it was 0.06 µg/mL. In addition, the MIC80 in the test on Pseudomonas aeruginosa [6] was found to be 0.13 µg/mL. For the same molecule, the “fractional inhibitory concentration index (FICI)” value was 0.031 - 0.047 with Acinetobacter baumannii [7] and 0.16 with Pseudomonas aeruginosa [8].

Turning to `Cl.Cl.Cl.Cl.Cl.Cl.NC[C@H]1O[C@H](O[C@H]2[C@H](OCCCCCCCCCCN3CCN(Cc4cccc5ccccc45)CC3)[C@@H](O)[C@H](N)C[C@@H]2N)[C@H](N)C[C@@H]1O`, in the test on Pseudomonas aeruginosa [9], the “fold change (FC)” value is listed as 4.

Consider `Cl.Cl.Cl.Cl.Cl.NC[C@H]1O[C@H](O[C@H]2[C@H](OCCCCCCCCCCCCN3CCN(c4cc5c(cc4F)c(=O)c(C(=O)O)cn5C4CC4)CC3)[C@@H](O)[C@H](N)C[C@@H]2N)[C@H](N)C[C@@H]1O`, for which, in the test with Pseudomonas aeruginosa [10], the Activity is recorded as 100%. The survival at 50 mg/kg in the test on Pseudomonas aeruginosa [11] came to 60%. In addition, the “fold change (FC)” value with Klebsiella pneumoniae turned out to be 16; with Escherichia coli [14], 256. The survival at 75 mg/kg in the test on Pseudomonas aeruginosa [12] stood at 53%. Also, the “fractional inhibitory concentration index (FICI)” value in the test on Escherichia coli [13] is 0.133; in the test with Acinetobacter baumannii [16], >1; in the test with Escherichia coli [17], 0.063 - 0.078. The MIC against Acinetobacter baumannii [15] was found to be 128 µg/mL.
